Test results: PubChem BioAssay AID504382 (The Scripps Research Institute Molecular Screening Center, 2011)
Screen size: about 2,500 compounds; about 460 (18%) were called active. The list is a sample of the results. Unmarked numbers belong to inactive results.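 How the source made its calls: active means mean activation above a cutoff of low control average plus 3 SD from the earlier screen (cut at about 12% in these data); inactive means the rest.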

Test: IANBD-channel fluorescence artefacts in buffer – biochemical, artefact control for cardiac RTF calcium sensitizer project, confirmation (AID 504382)
Conditions: IANBD fluorescence interference counterscreen, EC20 Ca2+, at 7.2 µM, stronger effect = higher value, scaled: EC20 calcium 0, EC100 calcium 100
Procedure, shortened: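 Medium: MOPS buffer, 190 mM, with KCl, MgCl2, EGTA, NTA, DTT, pH 7.20; Dosing: one dose of 7.2 µM, 0.7% DMSO; Probe or stimulus: calcium at EC20 level, 0.472 mM final; Incubation: 15 min, 25 °C; Evaluation: compound fluorescence interference relative to control well signal range; Signal: fluorescence, 480/540 nm.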

Q: With `COc1ccc(NC(=O)Cc2ccccc2)cn1` as the molecule, how does the fluorescence artifact activation read?
A: The fluorescence artifact activation was 0.04%.

Q: Which fluorescence artifact activation does the source give for `CCCCCCNC(=O)C(C#N)c1nc2ccccc2nc1N1CCCC1` (stereo unspecified) here?
A: Its fluorescence artifact activation is 0.17%.

Q: Which fluorescence artifact activation does the source give for `O=S1(=O)CCOC[C@H](CC2CCCCC2)N1Cc1ccccc1` here?
A: The fluorescence artifact activation was 0.05%.

Q: With `O=C1CCC(=O)N(O)CCCCCNC(=O)CCC(=O)N(O)CCCCNC(=O)CCC(=O)N(O)CCCCCN1` as the molecule, how does the fluorescence artifact activation read?
A: The fluorescence artifact activation was -0.06%.

Q: For `O=C(CNCc1cccs1)Nc1ccc(S(=O)(=O)N2CCCCC2)cc1`, which fluorescence artifact activation is on record?
A: Its fluorescence artifact activation is 15.8% (active).

Q: Which fluorescence artifact activation does the source give for `CCc1ccc(C(=O)NNc2ccccc2F)cc1` here?
A: Its fluorescence artifact activation is 1.03%.

Q: With `CCOC(=O)Cn1nc2sc3ccccc3n2c(=O)c1=O` as the molecule, how does the fluorescence artifact activation read?
A: Its fluorescence artifact activation is -0.05%.

Q: For `N#C/C(=C\c1ccc(N2CCOCC2)o1)C(=O)NC1CCCCC1`, which fluorescence artifact activation is on record?
A: The fluorescence artifact activation was 10.5%.

Q: For `Cc1ccc(NC(=O)O/N=C/c2ccc(F)cc2)cc1`, which fluorescence artifact activation is on record?
A: The fluorescence artifact activation was 0.14%.

Q: With `O=c1cc(-c2ccccc2)oc2ccc(Br)cc12` as the molecule, how does the fluorescence artifact activation read?
A: The fluorescence artifact activation was 0.06%.

Q: Which fluorescence artifact activation does the source give for `COC1=CC2(O)CCCC2=CC1=O` (stereo unspecified) here?
A: Its fluorescence artifact activation is 0.15%.

Q: With `COc1ccc2c3c(cccc13)C(=O)CC2` as the molecule, how does the fluorescence artifact activation read?
A: The fluorescence artifact activation was 1.92%.

Q: Which fluorescence artifact activation does the source give for `COc1cc([N+](=O)[O-])ccc1NC(=O)COC(=O)c1n[nH]c2ccccc12` here?
A: The fluorescence artifact activation was 0.03%.

Q: For `CCCCOC(=O)Cn1c2ccc(OC)cc2c2nc3ccccc3nc21`, which fluorescence artifact activation is on record?
A: Its fluorescence artifact activation is 0.92%.

Q: With `O=C(c1ccncc1)N(Cc1ccccc1)Cc1nc2ccccc2c(=O)[nH]1` as the molecule, how does the fluorescence artifact activation read?
A: The fluorescence artifact activation was 0.03%.

Q: Which fluorescence artifact activation does the source give for `Cc1onc(-c2c(F)cccc2Cl)c1C(N)=S` here?
A: The fluorescence artifact activation was 6.57%.

Q: With `O=C(O)CCC(=O)NNC(=O)c1ccc(-c2ccccc2)cc1` as the molecule, how does the fluorescence artifact activation read?
A: The fluorescence artifact activation was 49% (active).

Q: Which fluorescence artifact activation does the source give for `O=C(COC(=O)C1CCC1)NCc1ccccc1` here?
A: Its fluorescence artifact activation is 82.9% (active).

Q: Which fluorescence artifact activation does the source give for `O=C(CSc1ccc(Cl)cc1)Nc1cccc(NC(=O)c2ccco2)c1` here?
A: Its fluorescence artifact activation is 0.39%.

Q: With `N#C/C(=C\c1ccc(N2CCOCC2)o1)C(=O)N1CCOCC1` as the molecule, how does the fluorescence artifact activation read?
A: The fluorescence artifact activation was 0.05%.

Q: With `O=C1NC(=NCc2ccccc2)S/C1=C\c1ccccc1` as the molecule, how does the fluorescence artifact activation read?
A: The fluorescence artifact activation was 14.6% (active).

Q: With `COc1ccccc1/C=[N+](\[O-])C1SC(=S)N(C)C1(C)C` (stereo unspecified) as the molecule, how does the fluorescence artifact activation read?
A: Its fluorescence artifact activation is 0.01%.

Q: With `O=c1c(/C=N/Nc2ccccc2)c(Sc2nnnn2-c2ccccc2)nc2ccccn12` as the molecule, how does the fluorescence artifact activation read?
A: Its fluorescence artifact activation is -0.06%.

Q: Which fluorescence artifact activation does the source give for `COC(=O)[C@H](Cc1ccccc1)NC(=O)Nc1ccc(OC)cc1` here?
A: The fluorescence artifact activation was 0.02%.

Q: For `Cc1cccc(N2C(=O)c3cccc4c(N(C)CCO)ccc(c34)C2=O)c1`, which fluorescence artifact activation is on record?
A: Its fluorescence artifact activation is 0.05%.

Q: With `COCCN1C(=O)N[C@@H](c2cccc(C(F)(F)F)c2)C(C(=O)OC)=C1C` as the molecule, how does the fluorescence artifact activation read?
A: Its fluorescence artifact activation is 13.5% (active).

Q: With `CSc1nnc(-c2ccc(S(=O)(=O)N3CCCC3)cc2)n1C` as the molecule, how does the fluorescence artifact activation read?
A: The fluorescence artifact activation was 0.02%.

Q: With `CCN1/C(=C2\SC(=S)N(Cc3ccccc3)C2=O)Sc2ccccc21` as the molecule, how does the fluorescence artifact activation read?
A: Its fluorescence artifact activation is 0.08%.

Q: Which fluorescence artifact activation does the source give for `COCCNC(=O)CSc1nc(N)c(NC(=O)c2ccccc2F)c(=O)[nH]1` here?
A: Its fluorescence artifact activation is 1.87%.

Q: With `COc1cccc(CNC(=O)CCS(=O)(=O)c2cc3c(cc2C)NC(=O)CO3)c1` as the molecule, how does the fluorescence artifact activation read?
A: Its fluorescence artifact activation is 0.09%.

Q: Which fluorescence artifact activation does the source give for `CC(=O)Nc1ccc(N2C(=O)c3cccc4c(O)ccc(c34)C2=O)cc1` here?
A: Its fluorescence artifact activation is 0.2%.

Q: Which fluorescence artifact activation does the source give for `COc1ccc(N=Nc2nc3ccc(Br)cc3n2C)cc1` here?
A: The fluorescence artifact activation was 0.16%.

Q: With `CCN1/C(=C/c2ccc3cc(C)ccc3[n+]2CC)Sc2cc(C)ccc21` as the molecule, how does the fluorescence artifact activation read?
A: Its fluorescence artifact activation is 0.41%.

Q: Which fluorescence artifact activation does the source give for `O=C(CSc1nc2cc(Cl)ccc2s1)c1cc2ccccc2o1` here?
A: Its fluorescence artifact activation is 39.2% (active).

Q: For `CC(=O)n1cc(CO)c2ccccc21`, which fluorescence artifact activation is on record?
A: The fluorescence artifact activation was 95.5% (active).

Q: Which fluorescence artifact activation does the source give for `COc1ccc(N2CCN(S(=O)(=O)Cc3ccccc3)CC2)cc1` here?
A: The fluorescence artifact activation was 0.08%.

Q: With `CCOc1ccc(NC(=O)/C(C#N)=C\c2ccc(N3CCCC3)c(C)c2)cc1` as the molecule, how does the fluorescence artifact activation read?
A: The fluorescence artifact activation was 0.15%.

Q: For `NC(=O)c1cc2ccc(O)cc2oc1=NCc1ccccc1`, which fluorescence artifact activation is on record?
A: Its fluorescence artifact activation is 0.04%.

Q: For `C=CCn1cc(/C=C/c2cc[n+](C)cc2)c2ccccc21`, which fluorescence artifact activation is on record?
A: The fluorescence artifact activation was 0.14%.

Q: For `CC(COC(=O)c1ccccc1)(COC(=O)c1ccccc1)/[N+]([O-])=C/c1ccccc1`, which fluorescence artifact activation is on record?
A: Its fluorescence artifact activation is 9.45%.

Q: For `Cc1cc(C)c(C#N)c(SCc2nnc(-c3ccccc3)o2)n1`, which fluorescence artifact activation is on record?
A: Its fluorescence artifact activation is 14.5% (active).

Q: For `COc1cccc(CN2CCNC(=O)C2CC(=O)N(C)Cc2cnccn2)c1OC` (stereo unspecified), which fluorescence artifact activation is on record?
A: Its fluorescence artifact activation is 0.09%.

Q: With `O=C(NCc1ccccc1)C1(c2cccc(F)c2)CCCC1` as the molecule, how does the fluorescence artifact activation read?
A: Its fluorescence artifact activation is 0.26%.

Q: With `O=C1/C(=C\c2cc(Cl)c(O)c(Cl)c2)SC(=S)N1Cc1ccccc1` as the molecule, how does the fluorescence artifact activation read?
A: The fluorescence artifact activation was -0.11%.

Q: With `C[C@H](CO)N1C[C@H](C)[C@@H](CN(C)Cc2ccncc2)Oc2c(NC(=O)c3ccncc3)cccc2C1=O` as the molecule, how does the fluorescence artifact activation read?
A: The fluorescence artifact activation was 1.32%.

Q: For `CCN1C(=O)[C@@H]2[C@@H](c3ccc(-c4cccc(Cl)c4)cc3)N3CCC[C@@]3(C(=O)OC)[C@@H]2C1=O`, which fluorescence artifact activation is on record?
A: The fluorescence artifact activation was 0.02%.
